Measured values as given in paper PMC11235002 (BMJ Oncology, 2024).
Marks after values point to notes of the source that are not given here.

How the values were obtained:
T-cell = conditions: in vitro; cited from earlier work
[1] = test system: advanced or metastatic solid tumours; assay: Antitumour activity per RECIST v1.1; assay type: in vivo, human
Summary of the method: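 Part 1a monotherapy dose escalation used a standard 3+3 design, with 8 dose levels from 50 mg to 1000 mg. The test compound was given orally twice daily as tablet or capsule on days 1–28 of 28-day cycles. BOR, ORR and PFS followed RECIST v1.1, with confirmed responses unless stated otherwise. Response-evaluable patients had ≥1 dose, a baseline scan and ≥1 postbaseline scan, or qualifying discontinuation.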

[2] = monotherapy dose escalation Part 1a total (n=25)
[3] = monotherapy dose escalation Part 1a total (n=30)
[4] = monotherapy dose expansion Part 2 total (n=73)
[5] = monotherapy dose expansion Part 2 total (n=77)

C[C@H](N)C(=O)N1C[C@H](CCCB(O)O)[C@](N)(C(=O)O)C1 [INCB001158]
T-cell immunosuppression (T-cell): reversed T-cell immunosuppression in vitro
confirmed partial response ([1]; monotherapy 100 mg two times per day, Part 2 (n=73), one patient, urothelial cancer): 1.4%
objective response ([1]; monotherapy dose escalation Part 1a (n=25)): No patient in the monotherapy cohort had an objective response
BOR of stable disease ([1]; monotherapy dose escalation Part 1a (n=25), five patients): 20.0%
BOR: CR [1, 2]: 0 n (%)
BOR: NE [1, 2]: 1 (4.0) n (%)
BOR: PD [1, 2]: 19 (76.0) n (%)
BOR: PR [1, 2]: 0 n (%)
BOR: SD [1, 2]: 5 (20.0) n (%)
ORR [1, 2]: 0 (0 to 13.7) n (%) (95% CI)
PFS events [1, 3]: 21 (70.0) n (%)
PFS, median (95% CI) [1, 3]: 1.8 (1.8 to 1.9) mo
BOR: CR [1, 4]: 0 n (%)
BOR: Missing [1, 4]: 10 (13.7) n (%)
BOR: NE [1, 4]: 3 (4.1) n (%)
BOR: PD [1, 4]: 37 (50.7) n (%)
BOR: SD [1, 4]: 22 (30.1) n (%)
ORR [1, 4]: 1 (1.4) (0 to 7.4) n (%) (95% CI)
BOR: PR ([1]; monotherapy dose expansion Part 2 total (n=73), well-differentiated urothelial cancer): 1 (1.4)† n (%)
PFS events [1, 5]: 58 (75.3) n (%)
PFS, median (95% CI) [1, 5]: 1.9 (1.8 to 2.1) mo
